Assay results published in ChEMBL document CHEMBL4706580, “4-Amino-1,2,4-triazole-3-thione-derived Schiff bases as metallo-β-lactamase inhibitors” (Eur J Med Chem, 2020).
Activity calls are given as the source filed them. The rule behind the calls is not given here.

Assays:
Escherichia coli [1] = assay: Antibacterial activity against NDM-1 producing Escherichia coli in presence of colistin by broth microdilution method.; format: functional
[2] = Inhibition of beta-lactamase NDM-1 (unknown origin) expressed in Escherichia coli LZ2310 assessed as potentiation of ceftazidime antibacterial activity by measuring ceftazidime induced diameter of inhibition zone at 80 uM incubated for 18 hrs by disk diffusion method (reference value: 15 mm)
Summary of the method: (§1)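 Efflux-deficient E. coli LZ2310 (NorE, MdfA, AcrA knocked out) carrying pLB-II with the cloned MBL gene. Mueller-Hinton, CLSI disk diffusion; antibiotic disks (30 µg cefoxitin for VIM-2, 10 µg ampicillin for VIM-4, 30 µg ceftazidime for NDM-1/IMP-1) loaded with inhibitor in DMSO (≤15 µL). Zone diameter after 18 h, 35 ± 1 °C; DMSO and 220 µg EDTA controls. Triplicate.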

[3] = Inhibition of beta-lactamase VIM2 (unknown origin) expressed in Escherichia coli BL21(DE3) using imipenem as substrate by measuring substrate hydrolysis at 200 uM by spectrophotometric analysis
Summary of the method: (§2)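 Purified enzyme (overproduced in E. coli BL21(DE3), pET-9a; ion-exchange and gel filtration), 1-70 nM final. Reporter substrate 150 μM imipenem, read at 300 nm, 30 °C, 50 mM HEPES pH 7.5. Single-point screen at 100 or 200 μM; Ki from v0/vi vs [I] (0.5–1,000 μM final) assuming competitive inhibition, or Dixon plot. Triplicate.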

Escherichia coli [4] = assay: Synergistic antibacterial activity against NDM-1 producing Escherichia coli assessed ass MIC of ceftazidime/avibactam at 32 ug/ml by broth microdilution method; format: functional; details: dose 32 µg/ml
Summary of the method: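 MIC of ceftazidime-avibactam (avibactam fixed at 4 µg/mL) by CLSI broth microdilution in Mueller-Hinton broth. Used the NDM-1-producing multidrug-resistant E. coli clinical isolate SI-001M at 5 × 10⁴ CFU/well, with and without inhibitor at a fixed 32 µg/ml. No colistin added. Triplicate determinations.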

[5] = Inhibition of beta-lactamase VIM4 (unknown origin) expressed in Escherichia coli BL21(DE3) using imipenem as substrate by measuring substrate hydrolysis at 200 uM by spectrophotometric analysis; summary of the method: as §2
Escherichia coli [6] = assay: Synergistic antibacterial activity against NDM-1 producing Escherichia coli assessed as MIC of imipenem at 32 ug/ml by broth microdilution method; format: functional; details: dose 32 µg/ml
[7] = Inhibition of beta-lactamase L1 (unknown origin) expressed in Escherichia coli BL21(DE3) using nitrocefin as substrate by measuring substrate hydrolysis at 100 uM preincubated for 30 mins by spectrophotometric analysis
Summary of the method: (§3)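 Enzyme 0.2–0.8 nM in 25 mM HEPES pH 7.5 with 50 μM ZnCl2 final, pre-incubated 30 min at 21 °C with inhibitor (100 μM screen). Nitrocefin 100 μM final, read at 482 nm, 30 °C. Residual activity vs three uninhibited samples; Ki (1–100 μM inhibitor) from Hanes linearization, competitive model. Triplicate.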

[8] = Inhibition of beta-lactamase L1 (unknown origin) expressed in Escherichia coli BL21(DE3) using nitrocefin as substrate by measuring substrate hydrolysis at 200 uM preincubated for 30 mins by spectrophotometric analysis
Escherichia coli [9] = assay: Synergistic antibacterial activity against NDM-1 producing Escherichia coli assessed as MIC of ceftazidime at 32 ug/ml by broth microdilution method; format: functional; details: dose 32 µg/ml
[10] = Inhibition of beta-lactamase VIM4 (unknown origin) expressed in Escherichia coli BL21(DE3) using imipenem as substrate by measuring substrate hydrolysis at 100 uM by spectrophotometric analysis; summary of the method: as §2
Escherichia coli [11] = assay: Synergistic antibacterial activity against NDM-1 producing Escherichia coli assessed as MIC of meropenem at 32 ug/ml by broth microdilution method; format: functional; details: dose 32 µg/ml
[12] = Inhibition of beta-lactamase NDM1 (unknown origin) expressed in Escherichia coli BL21(DE3) using cefotaxime/nitrocefin as substrate by measuring substrate hydrolysis by spectrophotometric analysis
Summary of the method: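 His-tagged enzyme from E. coli BL21(DE3) pET-15b, affinity-purified, 1-70 nM final. Reporter substrate 120 μM cefotaxime (260 nm) or 100 μM nitrocefin (482 nm), 30 °C, 50 mM HEPES pH 7.5. Inhibitor 0.5–1,000 μM final; competitive Ki from v0/vi vs [I] slope or Dixon plot. Triplicate.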

[13] = molecular target: Hydroxyacylglutathione hydrolase (Homo sapiens); assay: Inhibition of human Glyoxalase II expressed in Escherichia coli BL21 (DE3)
[14] = Inhibition of beta-lactamase IMP-1 (unknown origin) expressed in Escherichia coli BL21(DE3) using imipenem as substrate by measuring substrate hydrolysis by spectrophotometric analysis; summary of the method: as §2
[15] = Inhibition of beta-lactamase VIM2 (unknown origin) expressed in Escherichia coli BL21(DE3) using imipenem as substrate by measuring substrate hydrolysis at 100 uM by spectrophotometric analysis; summary of the method: as §2
[16] = Inhibition of beta-lactamase IMP-1 (unknown origin) expressed in Escherichia coli LZ2310 assessed as potentiation of ceftazidime antibacterial activity by measuring ceftazidime induced diameter of inhibition zone at 80 uM incubated for 18 hrs by disk diffusion method (reference value: 9 mm); summary of the method: as §1
[17] = Inhibition of beta-lactamase NDM1 (unknown origin) expressed in Escherichia coli BL21(DE3) using cefotaxime/nitrocefin as substrate by measuring substrate hydrolysis at 200 uM by spectrophotometric analysis
[18] = Inhibition of beta-lactamase IMP-1 (unknown origin) expressed in Escherichia coli LZ2310 assessed as potentiation of ceftazidime antibacterial activity by measuring ceftazidime induced diameter of inhibition zone at 40 uM incubated for 18 hrs by disk diffusion method (reference value: 9 mm); summary of the method: as §1
[19] = Inhibition of beta-lactamase CphA (unknown origin) expressed in Escherichia coli BL21(DE3) using imipenem as substrate by measuring substrate hydrolysis by spectrophotometric analysis
Summary of the method: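 Enzyme 0.2–0.8 nM in 15 mM cacodylate pH 6.5, no added zinc, pre-incubated 30 min at 21 °C with inhibitor (100 μM screen). Imipenem substrate added from 10 mM stock; hydrolysis at 300 nm, 30 °C. Residual activity vs three uninhibited samples; Ki (1–100 μM inhibitor) by Hanes linearization, competitive model. Triplicate.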

[20] = Inhibition of beta-lactamase NDM1 (unknown origin) expressed in Escherichia coli BL21(DE3) using cefotaxime/nitrocefin as substrate by measuring substrate hydrolysis at 100 uM by spectrophotometric analysis
[21] = Inhibition of beta-lactamase VIM-2 (unknown origin) expressed in Escherichia coli LZ2310 assessed as potentiation of cefoxitin antibacterial activity by measuring cefoxitin induced diameter of inhibition zone at 320 uM incubated for 18 hrs by disk diffusion method (reference value: 14 mm); summary of the method: as §1
[22] = Inhibition of beta-lactamase VIM-2 (unknown origin) expressed in Escherichia coli XL-1 assessed as potentiation of cefoxitin antibacterial activity by measuring cefoxitin induced diameter of inhibition zone at 320 uM incubated for 18 hrs by disk diffusion method (reference value: 8 mm)
Summary of the method: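 Wild-type efflux E. coli XL-1 Blue transformed with pLB-II-VIM-2. Mueller-Hinton disk diffusion per CLSI, 30 µg cefoxitin disks loaded with inhibitor dissolved in DMSO (≤15 µL). Growth-inhibition zone measured after 18 h at 35 ± 1 °C; DMSO negative and 220 µg EDTA positive controls. Triplicate.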

[23] = Inhibition of beta-lactamase IMP-1 (unknown origin) expressed in Escherichia coli LZ2310 assessed as potentiation of ceftazidime antibacterial activity by measuring ceftazidime induced diameter of inhibition zone at 320 uM incubated for 18 hrs by disk diffusion method (reference value: 9 mm); summary of the method: as §1
[24] = Inhibition of beta-lactamase IMP-1 (unknown origin) expressed in Escherichia coli BL21(DE3) using imipenem as substrate by measuring substrate hydrolysis at 200 uM by spectrophotometric analysis; summary of the method: as §2
[25] = Inhibition of beta-lactamase IMP-1 (unknown origin) expressed in Escherichia coli BL21(DE3) using imipenem as substrate by measuring substrate hydrolysis at 100 uM by spectrophotometric analysis; summary of the method: as §2
[26] = Inhibition of beta-lactamase VIM2 (unknown origin) expressed in Escherichia coli BL21(DE3) using imipenem as substrate by measuring substrate hydrolysis by spectrophotometric analysis; summary of the method: as §2
[27] = Inhibition of beta-lactamase VIM4 (unknown origin) expressed in Escherichia coli BL21(DE3) using imipenem as substrate by measuring substrate hydrolysis by spectrophotometric analysis; summary of the method: as §2
[28] = Binding affinity to beta-lactamase VIM-2 expressed in Escherichia coli BL21(DE3) assessed as change in enthalpy at 25 degC by isothermal titration calorimetry
Summary of the method: (§4)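 VIM-2 (19 μM) in 10 mM HEPES-NaOH, 0.15 M NaCl, 50 μM ZnSO4, pH 7.5, DMSO matched to ligand (1-2% final). One 0.5 μl then 19 × 2 μl injections of compound (200-400 μM), 150 s apart, 25 °C. Buffer dilution heats subtracted; nonlinear least-squares fit for n, Ka, ΔH; compound concentration adjusted in fitting so n ≈ 1.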

[29] = Binding affinity to beta-lactamase VIM-2 expressed in Escherichia coli BL21(DE3) assessed as Gibbs free energy at 25 degC by isothermal titration calorimetry; summary of the method: as §4
[30] = Inhibition of beta-lactamase L1 (unknown origin) expressed in Escherichia coli BL21(DE3) using nitrocefin as substrate by measuring substrate hydrolysis preincubated for 30 mins by spectrophotometric analysis; summary of the method: as §3
[31] = Binding affinity to beta-lactamase VIM-2 expressed in Escherichia coli BL21(DE3) assessed as change in entropy at 25 degC by isothermal titration calorimetry; summary of the method: as §4
[32] = Binding affinity to beta-lactamase VIM-2 expressed in Escherichia coli BL21(DE3) assessed as dissociation constant at 25 degC by isothermal titration calorimetry; summary of the method: as §4
[33] = Binding affinity to beta-lactamase VIM-2 expressed in Escherichia coli BL21(DE3) assessed as association constant at 25 degC by isothermal titration calorimetry; summary of the method: as §4
[34] = Inhibition of beta-lactamase VIM-2 (unknown origin) expressed in Escherichia coli LZ2310 assessed as potentiation of cefoxitin antibacterial activity by measuring cefoxitin induced diameter of inhibition zone at 80 uM incubated for 18 hrs by disk diffusion method (reference value: 14 mm); summary of the method: as §1

Row | inhibition [3] | inhibition [5] | inhibition [7] | inhibition [8] | inhibition [10] | inhibition [15] | inhibition zone (IZ) [16] [mm] | inhibition [17] | inhibition [20] | inhibition zone (IZ) [21] [mm] | inhibition zone (IZ) [22] [mm] | inhibition zone (IZ) [23] [mm] | inhibition [24] | SMILES | Ki [12] [nM] | Ki [14] [nM] | Ki [26] [nM] | Ki [27] [nM] | other results
1 | inactive | inactive | inactive | inactive | inactive | inactive |  |  |  |  |  |  |  | S=c1[nH]nc(-c2cccc(-c3ccccc3)c2)n1/N=C/c1ccc(OCc2ccccc2)cc1 | 1800 | 9000 |  |  | MIC (Escherichia coli [1]): > 256 µg/mL; inhibition zone (IZ) [2]: 15 mm; MIC (Escherichia coli [4]): > 256 µg/mL; MIC (Escherichia coli [6]): 8 µg/mL; MIC (Escherichia coli [9]): > 256 µg/mL; MIC (Escherichia coli [11]): 64 µg/mL; IC50 [13]: 23400 nM
2 | inactive |  | 61% |  | 44% | inactive | 13 | inactive | inactive |  |  |  |  | Cc1ccccc1-c1n[nH]c(=S)n1/N=C/c1cc([N+](=O)[O-])ccc1O |  | 11000 |  |  | inhibition zone (IZ) [18]: 9 mm; Ki [19]: 3000 nM
3 | inactive | inactive | inactive | inactive | inactive | inactive |  |  | 64% | 16 | 10 | 11 |  | S=c1[nH]nc(-c2ccc(-c3ccccc3)cc2)n1/N=C/c1ccc(OCc2ccccc2)cc1 |  | 11400 |  |  | 
4 | inactive | inactive | inactive | inactive | inactive | inactive | 9 | inactive | inactive |  |  |  | 60% | S=c1[nH]nc(-c2cc3ccccc3[nH]2)n1/N=C/c1ccc(OCc2ccccc2)cc1 |  |  |  |  | 
5 | inactive | inactive | inactive | inactive | inactive | inactive | 9 | inactive | inactive |  |  |  | inactive | S=c1[nH]nc(Cc2ccc3ccccc3c2)n1/N=C/c1ccc(OCc2ccccc2)cc1 |  |  |  |  | inhibition [25]: inactive
6 |  |  | 40% |  |  |  |  | inactive | inactive | 17 | 10 | 12 | inactive | O=C(O)c1ccccc1/C=N/n1c(-c2ccccc2O)n[nH]c1=S |  |  | 2200 | 3000 | inhibition [25]: inactive
7 |  |  |  |  |  |  |  |  |  | 15 | 9 | 9 |  | O=C(O)c1ccccc1/C=N/n1c(-c2cccc(-c3ccccc3)c2)n[nH]c1=S | 4200 | 17700 | 200 | 40 | deltaH [28]: -7.2 kcal/mol; deltaG [29]: -9.8 kcal/mol; Ki [30]: 600 nM; Ki [19]: 4000 nM; -TdeltaS [31]: 2.6 kcal/mol; Kd [32]: 68 nM; Ka [33]: 1.5 10^7/M
8 |  |  |  |  |  |  |  |  |  |  |  |  |  | O=C(O)c1ccccc1/C=N/n1c(-c2ccc(-c3ccccc3)cc2)n[nH]c1=S | 1300 | 32400 | 2500 | 4000 | MIC (Escherichia coli [1]): > 256 µg/mL; inhibition zone (IZ) [2]: 15 mm; MIC (Escherichia coli [4]): > 256 µg/mL; Ki [30]: 900 nM; MIC (Escherichia coli [6]): 8 µg/mL; MIC (Escherichia coli [9]): > 256 µg/mL; MIC (Escherichia coli [11]): 32 µg/mL; inhibition zone (IZ) [34]: 15 mm
